ChEMBL document CHEMBL1938394, “Time-dependent slowly-reversible inhibition of monoamine oxidase A by N-substituted 1,2,3,6-tetrahydropyridines” (Bioorg Med Chem, 2011)

Key:
[1] = target: T1, Amine oxidase [flavin-containing] A (Homo sapiens, UniProt P21397); experiment: Inhibition of human recombinant MAOA expressed in insect cells assessed as oxidation of kynuramine substrate at 50 uM measured after additional enzyme added after 120 mins incubation; conditions: 2 h
T1 sequence (P21397 whole entry): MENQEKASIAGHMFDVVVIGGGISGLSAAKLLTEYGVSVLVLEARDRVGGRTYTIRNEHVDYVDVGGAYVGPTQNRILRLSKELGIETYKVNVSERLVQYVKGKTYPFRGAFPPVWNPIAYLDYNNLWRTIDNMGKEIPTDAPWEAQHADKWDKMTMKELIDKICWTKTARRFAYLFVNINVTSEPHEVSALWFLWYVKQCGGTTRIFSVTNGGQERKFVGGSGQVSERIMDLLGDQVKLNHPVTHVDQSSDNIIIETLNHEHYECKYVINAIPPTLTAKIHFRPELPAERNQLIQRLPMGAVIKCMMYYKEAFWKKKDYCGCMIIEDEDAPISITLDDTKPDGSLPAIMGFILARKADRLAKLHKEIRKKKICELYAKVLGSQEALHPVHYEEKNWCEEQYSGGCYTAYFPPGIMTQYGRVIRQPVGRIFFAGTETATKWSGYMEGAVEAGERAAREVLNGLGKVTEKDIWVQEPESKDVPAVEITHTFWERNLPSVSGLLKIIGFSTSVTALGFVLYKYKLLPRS
Method in brief: (§1)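 Recombinant human MAO-A incubated with kynuramine, with or without inhibitor. Product formation followed over time. A second equivalent of substrate (150 µM kynuramine) added at 90 min and fresh enzyme added at 120 min.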

[2] = target: T1, Amine oxidase [flavin-containing] A; experiment: Inhibition of human recombinant MAOA expressed in insect cells assessed as oxidation of kynuramine substrate at 50 uM measured after additional substrate added after 90 mins incubation; conditions: 1.5 h; method in brief: as §1
Mus musculus [3] = experiment: Neurotoxicity in C57BL/6J mouse assessed as increase of striatal GFAP level at 12.5 mg/kg, sc after 72 hrs by ELISA; format: toxicity, organism-based; parameters: dose 12.5 mg/kg, route subcutaneous; conditions: in vivo
Method in brief: (§2)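 Female C57BL/6J mice aged 3–4 months, single sc dose, 0.9% saline vehicle, killed 72 h post-dose. Striatum homogenised in hot 1% SDS. GFAP or TH measured by detergent-based sandwich ELISA.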

Mus musculus [4] = experiment: Neurotoxicity in C57BL/6J mouse assessed as reduction of striatal tyrosine hydroxylase level at 12.5 mg/kg, sc after 72 hrs by ELISA; format: toxicity, organism-based; parameters: dose 12.5 mg/kg, route subcutaneous; conditions: in vivo; method in brief: as §2

CN1CC=C(c2ccccc2)CC1
inhibition (INH) [1]: Active
inhibition (INH) [2]: Active
Activity (Mus musculus [3]): Toxic
Activity (Mus musculus [4]): Toxic
